Calls of active or inactive are those of the source. The rule behind the calls is not given here.
Tests used:
[1] = biological target: T1, Retinoic acid receptor RXR-beta (Homo sapiens, UniProt P28702); assay: Antagonist activity at RXRbeta expressed in african green monkey COS1 cells assessed as inhibition of LGD-1069-induced agonist activity; assay type: functional, cell-based, COS-1
T1 sequence (P28702 whole entry): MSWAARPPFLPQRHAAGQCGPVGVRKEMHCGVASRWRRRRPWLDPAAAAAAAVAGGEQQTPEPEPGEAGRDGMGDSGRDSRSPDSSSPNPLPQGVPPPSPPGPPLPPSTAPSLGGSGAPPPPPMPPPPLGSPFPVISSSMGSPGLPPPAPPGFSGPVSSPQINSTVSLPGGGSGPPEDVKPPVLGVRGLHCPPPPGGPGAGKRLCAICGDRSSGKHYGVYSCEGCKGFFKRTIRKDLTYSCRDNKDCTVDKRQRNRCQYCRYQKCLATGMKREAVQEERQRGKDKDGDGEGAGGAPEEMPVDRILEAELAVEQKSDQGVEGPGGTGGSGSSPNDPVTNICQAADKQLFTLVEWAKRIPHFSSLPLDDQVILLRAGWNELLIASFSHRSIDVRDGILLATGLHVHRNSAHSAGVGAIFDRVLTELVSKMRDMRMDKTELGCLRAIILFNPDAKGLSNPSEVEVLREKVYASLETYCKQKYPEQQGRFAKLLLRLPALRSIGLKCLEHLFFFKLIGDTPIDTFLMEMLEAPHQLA
Summary of the method: (§1)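 Luciferase reporter gene assay in COS-1 cells measuring inhibition of LGD1069-driven activity. IC50 is taken from full dose–response curves spanning 10^-7 to 10^-5 M.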

[2] = biological target: T2, Retinoic acid receptor RXR-beta (Homo sapiens) (UniProt P28702); assay: Agonist activity at RXRbeta expressed in african green monkey COS1 cells by luciferase reporter gene assay relative to LGD1069; assay type: functional, cell-based; details: COS-1
T2 sequence (whole entry): T1 sequence (P28702 whole entry)
Summary of the method: (§2)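 Luciferase reporter gene assay in COS-1 cells. Each subtype's activity is expressed relative to 1 μM LGD1069, an RXR pan-agonist, used as the reference.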

[3] = biological target: T3, Retinoic acid receptor RXR-gamma (Homo sapiens, UniProt P48443); assay: Antagonist activity at RXRgamma expressed in african green monkey COS1 cells assessed as inhibition of LGD-1069-induced agonist activity; assay type: functional, cell-based, COS-1; summary of the method: as §1
T3 sequence (P48443 whole entry): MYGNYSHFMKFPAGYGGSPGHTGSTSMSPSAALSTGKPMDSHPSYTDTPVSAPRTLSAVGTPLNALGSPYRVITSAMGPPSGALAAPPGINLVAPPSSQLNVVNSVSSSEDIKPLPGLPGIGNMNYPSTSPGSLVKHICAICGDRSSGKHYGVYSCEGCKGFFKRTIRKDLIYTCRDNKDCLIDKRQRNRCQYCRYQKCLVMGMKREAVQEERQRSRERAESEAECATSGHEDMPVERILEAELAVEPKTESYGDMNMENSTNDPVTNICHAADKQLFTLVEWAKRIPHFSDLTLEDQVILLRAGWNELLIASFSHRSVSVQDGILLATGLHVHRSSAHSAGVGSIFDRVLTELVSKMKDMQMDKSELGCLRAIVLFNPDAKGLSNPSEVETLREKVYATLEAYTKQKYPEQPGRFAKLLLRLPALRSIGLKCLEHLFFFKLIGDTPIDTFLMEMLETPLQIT

[4] = biological target: T4, Retinoic acid receptor RXR-gamma (Homo sapiens) (UniProt P48443); assay: Agonist activity at RXRgamma expressed in african green monkey COS1 cells by luciferase reporter gene assay relative to LGD1069; assay type: functional, cell-based; details: COS-1; summary of the method: as §2
T4 sequence (whole entry): T3 sequence (P48443 whole entry)

[5] = biological target: T5, Retinoic acid receptor RXR-alpha (Homo sapiens) (UniProt P19793); assay: Agonist activity at RXRalpha expressed in african green monkey COS1 cells by luciferase reporter gene assay relative to LGD1069; assay type: functional, cell-based; details: COS-1; summary of the method: as §2
T5 sequence (whole entry): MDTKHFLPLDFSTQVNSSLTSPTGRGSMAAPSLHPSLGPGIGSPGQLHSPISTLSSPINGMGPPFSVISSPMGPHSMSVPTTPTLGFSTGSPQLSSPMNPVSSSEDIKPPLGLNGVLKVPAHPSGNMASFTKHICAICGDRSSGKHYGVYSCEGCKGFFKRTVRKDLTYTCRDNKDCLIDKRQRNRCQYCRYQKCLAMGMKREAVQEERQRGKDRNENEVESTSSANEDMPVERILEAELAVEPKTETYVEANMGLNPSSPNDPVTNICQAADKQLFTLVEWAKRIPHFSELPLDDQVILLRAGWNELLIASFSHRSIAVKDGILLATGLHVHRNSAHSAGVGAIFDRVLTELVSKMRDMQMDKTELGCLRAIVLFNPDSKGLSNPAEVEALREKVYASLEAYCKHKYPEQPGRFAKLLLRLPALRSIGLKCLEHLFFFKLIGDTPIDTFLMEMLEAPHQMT

[6] = biological target: T6, Retinoic acid receptor RXR-alpha (Homo sapiens, UniProt P19793); assay: Antagonist activity at RXRalpha expressed in african green monkey COS1 cells assessed as inhibition of LGD-1069-induced agonist activity; assay type: functional, cell-based, COS-1
T6 sequence (P19793 whole entry): T5 sequence (whole entry)

| Compound | IC50 [1] | Activity [2] | IC50 [3] | Activity [4] | Activity [5] | IC50 [6] |
| --- | --- | --- | --- | --- | --- | --- |
| CC1(C)CCC(C)(C)c2cc(N(c3ccc(C(=O)O)cn3)S(=O)(=O)c3ccccc3)ccc21 | > 10 µM | inactive | > 10 µM | inactive | inactive | > 10 µM |
| Cc1ccc(S(=O)(=O)N(c2ccc3c(c2)C(C)(C)CCC3(C)C)c2ccc(C(=O)O)cn2)cc1 | 3 µM | inactive | 3.8 µM | inactive | inactive | 5.2 µM |
| CC1(C)CCC(C)(C)c2cc(N(c3ccc(C(=O)O)cn3)S(=O)(=O)c3ccc(Cl)cc3)ccc21 | 0.87 µM | inactive | 4.5 µM | inactive | inactive | 4.1 µM |
| CCCCS(=O)(=O)N(c1ccc2c(c1)C(C)(C)CCC2(C)C)c1ccc(C(=O)O)cn1 | > 10 µM | – | > 10 µM | – | – | > 10 µM |
| CN1c2ccc([N+](=O)[O-])cc2N=C(c2ccc(C(=O)O)cc2)c2cc3c(cc21)C(C)(C)CCC3(C)C | 0.044 µM | – | 0.38 µM | – | – | – |
| CC1(C)CCC(C)(C)c2cc(N(c3ccc(C(=O)O)cn3)S(=O)(=O)c3ccc([N+](=O)[O-])cc3)ccc21 | > 10 µM | inactive | > 10 µM | inactive | inactive | > 10 µM |
| COc1ccc(S(=O)(=O)N(c2ccc3c(c2)C(C)(C)CCC3(C)C)c2ccc(C(=O)O)cn2)cc1 | 3.9 µM | inactive | 6.6 µM | inactive | inactive | 2.7 µM |
| CC1(C)CCC(C)(C)c2cc(N(c3ccc(C(=O)O)cn3)S(=O)(=O)c3ccc(C(F)(F)F)cc3)ccc21 | 0.75 µM | inactive | 2.7 µM | inactive | inactive | 3.2 µM |

Reference: ChEMBL document CHEMBL1141025, “Replacing alkyl sulfonamide with aromatic sulfonamide in sulfonamide-type RXR agonists favors switch towards antagonist activity” (Bioorg Med Chem Lett, 2009)
